For three molecules, EC50 and IC50 results are on record in paper PMC6381215 (Pharmacology Research & Perspectives, 2019).

For assay [1], the target named is NMDA receptor (ion-channel / PCP site), rat forebrain membranes. Briefly: enhancement of [3H]MK-[…]) binding. The note with it: 5 mM Tris-HCl pH 7.4, 25 °C, 20 h.
In assay [2] the test system is Ca2+ channel (L, verapamil site). The assay is described as follows: radioligand competition. The note with it: read-out: IC50 (M) ^a. The method, boiled down:
(§1)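 Outsourced radioligand competition binding panel of receptors, transporters and ion channels. Primary screen used a single 10 μmol L−1 concentration of test compound to give % inhibition of control specific binding. […] IC50 and Hill coefficient were obtained by non-linear regression.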
(In general: Loss of bound radioactivity is the signal in a displacement assay; it reports binding, not function.)

Another assay concerns Na+ channel (site 2). Briefly: radioligand competition. The note with it: read-out: IC50 (M) ^a. The method, boiled down: as §1
In a further assay the test system is Sigma (1 and 2). Briefly: radioligand competition. The note with it: read-out: IC50 (M) ^a; non-selective sigma 1 and 2. The method, boiled down: as §1

As usually defined, the EC50 is the midpoint of the concentration-response curve. A word on the IC50: it is the midpoint of a concentration-inhibition curve.

`NCC(=O)O` [glycine]: the 50% effective concentration (EC50) in assay [1] (co-agonist (glycine) site, no added glutamate) came out at 1050 ± 500 nM.

Consider `COc1cccc(N(C)C(=N)Nc2cc(SC)ccc2Cl)c1` [GMOM, N‐(2‐chloro‐5‐thiomethylphenyl)‐N′‐(3‐methoxyphenyl)‐N′‐methylguanidine], for which the IC50 in assay [2] is 2.2e-06 M; with Na+ channel (site 2) it was 3.9e-06 M; with Sigma (1 and 2), 2.2e-06 M.

With `N[C@@H](CCC(=O)O)C(=O)O` [L-glutamate], in assay [1] (agonist (glutamate) site, no added glycine), the half-maximal effective concentration (EC50) was determined as 200 ± 10 nM.
